Assay results published in ChEMBL document CHEMBL1629687, “Minigenome-based reporter system suitable for high-throughput screening of compounds able to inhibit Ebolavirus replication and/or transcription” (Antimicrob Agents Chemother, 2010).

Legend:
[1] = test system: Ebolavirus; assay: Antiviral activity against Ebolavirus infected in african green monkey COS1 cells assessed as inhibition of viral replication after 32 hrs by luciferase reporter gene assay; format: functional, COS-1
Outline: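 Ebola minigenome assay, not live virus: COS-1 cells in suspension were batch-transfected with minireplicon and NP/VP35/L support plasmids, then plated in 96-well format. Compounds in DMSO were added at 10 μM final; DMSO-only wells served as controls. Luciferase was read after 32 h. Percent inhibition = 1 − (compound-well signal / mean DMSO-well signal) × 100.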

[2] = Cytotoxicity against african green monkey COS1 cells assessed as reduction in cell viability after 32 hrs by luminescent assay; format: cell-based, COS-1; settings: chlorocebus aethiops, read-out: INH
Outline: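 Parallel plates of batch-transfected COS-1 cells received the same compounds in DMSO (10 μM final). Cell viability was measured with the CellTiter-Glo luminescent assay to flag cytotoxicity.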

In the case of CC[C@H]1CN2CCc3cc(OC)c(OC)cc3[C@@H]2C[C@@H]1C[C@H]1NCCc2cc(O)c(OC)cc21.Cl.Cl [CEPHAELINE DIHYDROCHLORIDE], the “inhibition (INH)” value [1] is reported as 99% and the cytotoxicity at 32 h [2] is reported as 14%.

For COc1cccc2c1C(=O)c1c(O)c3c(c(O)c1C2=O)C[C@@](O)(C(=O)CO)C[C@@H]3O[C@H]1C[C@H](N)[C@H](O)[C@H](C)O1.Cl [DOXORUBICIN HYDROCHLORIDE], the “inhibition (INH)” value [1] was 97% and the cytotoxicity at 32 h [2] was 25%.

In the case of Cc1c2ccncc2c(C)c2c1[nH]c1ccccc12 [ELLIPTECINE], the “inhibition (INH)” value [1] is reported as 99% and the cytotoxicity at 32 h [2] is reported as 8%.

For CC[C@H]1CN2CCc3cc(OC)c(OC)cc3[C@@H]2C[C@@H]1C[C@H]1NCCc2cc(OC)c(OC)cc21.Cl.Cl [EMETINE HYDROCHLORIDE], the “inhibition (INH)” value [1] was 99% and the cytotoxicity at 32 h [2] was 3%.

For O=C1C=C2C(=CCOC2O)O1 (configuration not stated) [PATULIN], the “inhibition (INH)” value [1] was 89% and the cytotoxicity at 32 h [2] was 20%.

With CC[C@@H](C(=O)[C@@H](C)[C@@H](O)[C@H](C)[C@@H]1O[C@@H]([C@@H](CC)C(=O)O)CC[C@@H]1C)[C@H]1O[C@]2(C=C[C@@H](O)[C@]3(CC[C@@](C)([C@H]4CC[C@](O)(CC)[C@H](C)O4)O3)O2)[C@H](C)C[C@@H]1C [SALINOMYCIN] the “inhibition (INH)” value [1] was 86% and the cytotoxicity at 32 h [2] was 17%.
